The text below walks through data of ChEMBL document CHEMBL2177030.

The source made the active and inactive calls. The rule behind the calls is not given here.

Assay [1] concerns the target Monoacylglycerol lipase (Mycobacterium tuberculosis H37Rv) (UniProt O07427). Nature of the assay: Inhibition of Mycobacterium tuberculosis Rv0183 assessed as covalent bond formation with enzyme serine residue by measuring change in molecular weight of enzyme-compound complexes at 40 molar excess compound concentration pre-incubated for 30 mins with enzyme before substrate addition by MALDI-TOF mass spectrometry method. The gist of the method: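 Each enzyme was preincubated with the inhibitor for 30 min at 25 °C at xI 40, with the inhibitor taken from a 5 mg/mL isopropanol stock. Intact masses of native and inhibited protein were measured by MALDI-TOF. For tryptic mapping, 5–50 pmol protein was reduced with DTT, alkylated with iodoacetamide and digested overnight at 37 °C.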

Assay [2] has as its target T1, Gastric triacylglycerol lipase (Canis lupus familiaris) (UniProt P80035).
T1 sequence (whole entry): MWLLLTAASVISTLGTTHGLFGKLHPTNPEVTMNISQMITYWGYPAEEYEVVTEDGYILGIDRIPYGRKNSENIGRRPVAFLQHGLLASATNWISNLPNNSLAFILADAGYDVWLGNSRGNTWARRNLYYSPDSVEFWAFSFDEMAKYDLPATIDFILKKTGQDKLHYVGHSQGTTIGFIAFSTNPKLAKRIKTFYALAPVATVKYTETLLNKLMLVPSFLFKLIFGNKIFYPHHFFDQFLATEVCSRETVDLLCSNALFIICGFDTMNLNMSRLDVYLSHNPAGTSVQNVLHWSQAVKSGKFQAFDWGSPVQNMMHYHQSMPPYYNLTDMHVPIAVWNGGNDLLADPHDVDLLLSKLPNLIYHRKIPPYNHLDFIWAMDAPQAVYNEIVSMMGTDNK
In words: Inhibition of dog recombinant gastric lipase expressed in transgenic maize at 200 molar excess compound concentration pre-incubated for 2 hrs with enzyme before substrate addition by pH-stat technique. To be noted: Stomach. Format: single protein.

In assay [3] the target is T2, Pancreatic lipase-related protein 2 (Cavia porcellus) (UniProt P81139).
T2 sequence (whole entry): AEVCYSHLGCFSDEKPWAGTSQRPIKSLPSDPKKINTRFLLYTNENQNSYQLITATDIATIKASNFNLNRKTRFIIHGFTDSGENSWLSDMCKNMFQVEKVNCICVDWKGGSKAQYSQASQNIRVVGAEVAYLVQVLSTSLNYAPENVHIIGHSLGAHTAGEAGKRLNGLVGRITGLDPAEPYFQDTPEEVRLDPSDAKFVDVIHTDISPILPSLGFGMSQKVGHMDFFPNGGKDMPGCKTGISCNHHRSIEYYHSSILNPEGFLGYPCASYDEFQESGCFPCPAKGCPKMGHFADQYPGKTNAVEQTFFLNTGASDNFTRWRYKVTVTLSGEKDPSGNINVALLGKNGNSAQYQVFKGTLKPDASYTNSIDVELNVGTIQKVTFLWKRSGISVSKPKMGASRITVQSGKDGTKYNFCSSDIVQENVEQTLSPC
In words: Inhibition of guinea pig recombinant PLRP2 expressed in Aspergillus oryzae at 200 molar excess compound concentration pre-incubated for 2 hrs with enzyme before substrate addition by pH-stat technique.

Assay [4] addresses T3, Pancreatic triacylglycerol lipase (Homo sapiens) (UniProt P16233).
T3 sequence (whole entry): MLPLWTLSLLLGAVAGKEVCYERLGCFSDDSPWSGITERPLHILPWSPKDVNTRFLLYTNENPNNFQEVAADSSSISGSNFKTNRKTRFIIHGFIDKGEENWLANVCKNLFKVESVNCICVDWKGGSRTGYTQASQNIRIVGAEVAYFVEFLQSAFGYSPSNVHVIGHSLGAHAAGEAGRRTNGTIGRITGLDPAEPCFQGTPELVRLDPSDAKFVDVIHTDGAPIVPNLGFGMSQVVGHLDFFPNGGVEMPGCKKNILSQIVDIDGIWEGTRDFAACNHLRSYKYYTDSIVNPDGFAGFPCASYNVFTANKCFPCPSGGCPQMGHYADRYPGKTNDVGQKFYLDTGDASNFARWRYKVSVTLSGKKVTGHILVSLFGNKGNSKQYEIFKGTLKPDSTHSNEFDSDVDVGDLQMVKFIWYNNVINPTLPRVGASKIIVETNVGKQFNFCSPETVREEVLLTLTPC
In words: Inhibition of human recombinant pancreatic lipase expressed in Pichia pastoris at 200 molar excess compound concentration pre-incubated for 2 hrs with enzyme before substrate addition by pH-stat technique.

Assay [5] concerns the target Monoacylglycerol lipase (Mycobacterium tuberculosis H37Rv) (UniProt O07427). In words: Inhibition of Mycobacterium tuberculosis Rv0183 assessed as half inactivation time pre-incubated with enzyme before substrate addition by pH-stat technique. Summed up: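 For the time course, Rv0183 was exposed to inhibitor at xI 4 at 25 °C without bile salt for 1 h. Residual activity was read at intervals by pH-stat at 37 °C using 100 µL MC18 in 15 mL 2.5 mM Tris-HCl pH 8.0, 150 mM NaCl, 3 mM NaTDC. t1/2 was derived from the curve. Runs were done at least in duplicate.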

For assay [6] the target is unchanged. In words: Inhibition of Mycobacterium tuberculosis Rv0183 assessed as residual enzyme activity pre-incubated for 30 mins with enzyme before substrate addition by pH-stat technique. The gist of the method: (§1)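 Rv0183 was preincubated 30 min at 25 °C without NaTDC at inhibitor molar excess 2, 4, 20, 40 or 100. Residual monoglyceride lipase activity was measured by pH-stat at 37 °C with MC18 emulsion, pH 8.0, 3 mM NaTDC. xI50 was read from the residual-activity curve. Solvent controls were run. At least duplicate.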

Assay [7] relates to Mycobacterium tuberculosis. Nature of the assay: Inhibition of Mycobacterium tuberculosis LipY pre-incubated for 30 mins with enzyme before substrate addition by pH-stat technique. The gist of the method: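 Without NaTDC, LipY was incubated 30 min at 25 °C with inhibitor at xI 2–100. Residual activity was determined by pH-stat at 37 °C on TC4 in 2.5 mM Tris-HCl pH 7.5, 300 mM NaCl, 3 mM NaTDC. xI50 was taken from activity versus molar excess. Isopropanol-only controls were run. At least duplicate.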

Assay [8] deals with Monoacylglycerol lipase (Mycobacterium tuberculosis H37Rv) (UniProt O07427). In words: Inhibition of Mycobacterium tuberculosis Rv0183 pre-incubated for 30 mins with enzyme before substrate addition by pH-stat technique. The gist of the method: as §1
Sequence of Monoacylglycerol lipase (Mycobacterium tuberculosis H37Rv) (O07427 whole entry): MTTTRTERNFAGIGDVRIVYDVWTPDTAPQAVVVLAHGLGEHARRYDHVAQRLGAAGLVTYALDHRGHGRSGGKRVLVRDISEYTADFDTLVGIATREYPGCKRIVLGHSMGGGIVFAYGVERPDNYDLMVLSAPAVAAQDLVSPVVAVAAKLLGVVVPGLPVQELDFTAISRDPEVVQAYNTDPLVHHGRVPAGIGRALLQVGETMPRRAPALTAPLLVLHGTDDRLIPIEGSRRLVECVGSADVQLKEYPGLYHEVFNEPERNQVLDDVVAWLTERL
Assay [9] deals with T4, Cutinase 1 (Fusarium vanettenii) (UniProt P00590).
T4 sequence (whole entry): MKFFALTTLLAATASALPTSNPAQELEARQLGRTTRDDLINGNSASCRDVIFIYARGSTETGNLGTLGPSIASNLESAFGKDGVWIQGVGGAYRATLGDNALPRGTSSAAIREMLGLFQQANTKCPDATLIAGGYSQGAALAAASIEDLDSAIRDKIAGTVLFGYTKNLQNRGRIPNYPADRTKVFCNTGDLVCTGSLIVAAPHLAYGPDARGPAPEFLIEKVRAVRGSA
In words: Inhibition of Fusarium solani pisi cutinase pre-incubated for 30 mins with enzyme before substrate addition by pH-stat technique. Summed up:
(§2)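 Cutinase was preincubated for 30 min at 25 °C in 2 mM NaTDC, substrate absent, at inhibitor molar excess xI 2, 4, 20, 40 or 100. Residual activity was measured by pH-stat at 37 °C on TC4 emulsion at pH 8.0 with 0.25 mM NaTDC. xI50 is the molar excess giving 50% activity. Isopropanol controls were run. At least duplicate.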

Assay [10] addresses T1, Gastric triacylglycerol lipase (Canis lupus familiaris). Nature of the assay: Inhibition of dog recombinant gastric lipase expressed in transgenic maize pre-incubated for 30 mins with enzyme before substrate addition by pH-stat technique. Format: tissue-based. To be noted: Stomach. Summed up: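 Gastric lipase was incubated 30 min at 25 °C with 4 mM NaTDC at inhibitor xI 2–100. Residual activity was measured by pH-stat at 37 °C on TC4 emulsion in 150 mM NaCl, 2 mM NaTDC, 2 µM BSA, pH 5.5. xI50 is the molar excess halving activity. At least duplicate.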

Assay [11] concerns the target T2, Pancreatic lipase-related protein 2 (Cavia porcellus). Nature of the assay: Inhibition of guinea pig recombinant PLRP2 expressed in Aspergillus oryzae pre-incubated for 30 mins with enzyme before substrate addition by pH-stat technique.
Assay [12] addresses T3, Pancreatic triacylglycerol lipase (Homo sapiens).
In assay [13] the target is T4, Cutinase 1 (Fusarium vanettenii). In words: Inhibition of Fusarium solani pisi cutinase assessed as half inactivation time pre-incubated with enzyme before substrate addition by pH-stat technique. Summed up: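 Cutinase was preincubated at 25 °C with inhibitor at xI 4 in 2 mM NaTDC for 1 h. Residual activity was sampled at intervals by pH-stat at 37 °C on TC4 emulsion in 2.5 mM Tris-HCl pH 8.0, 150 mM NaCl, 0.25 mM NaTDC. t1/2 was taken from the time course. Runs were done at least in duplicate.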

Assay [14] shares this target. Nature of the assay: Inhibition of Fusarium solani pisi cutinase assessed as residual enzyme activity pre-incubated for 30 mins with enzyme before substrate addition by pH-stat technique. Summed up: as §2
The test system of assay [15] is Mycobacterium tuberculosis. Nature of the assay: Inhibition of Mycobacterium tuberculosis LipY at 40 molar excess compound concentration pre-incubated for 30 mins with enzyme before substrate addition by pH-stat technique.

One may read the inhibition as the drop in the measured response relative to a control, in per cent. As for `CCCCCCCCCC[C@@H]1CC[P@@](=O)(OC)OC(C)=C1C(=O)OC` (racemic), the values for the Activity in [1] and in assay [6] were 377 Da and 6%, respectively. The inhibition entry in assay [2], in assay [3] and in assay [4] was “inactive” in each case. Moreover, the T1/2 in assay [5] was determined as 86.4 s. For the same compound, the values for the XI50 in [7], in assay [8] and in assay [9] were 2.81 molar excess, 1.13 molar excess and 1.98 molar excess, respectively.
For `CCCCCCCCCCC[C@@H](C[C@@H]1OC(=O)[C@H]1CCCCCC)OC(=O)[C@H](CC(C)C)NC=O`, the XI50 in assay [7] is 7.07 molar excess; in assay [8] it was > 200 molar excess; in [9], 2.52 molar excess; in assay [10], 5.6 molar excess; in assay [11] it was 0.53 molar excess; in [12], 18.4 molar excess.
Turning to `CO[P@]1(=O)OC[C@H]2COC(=O)C2=C(C)O1` (racemic), the inhibition entry in assay [2], in assay [3] and in assay [4] was “inactive” in each case. The T1/2 in assay [13] came to 10.8 s. Further, the Activity in [14] turned out to be 6%. In addition, the inhibition in assay [15] came out at 14%. Moreover, the results for the XI50 in [8] and in assay [9] were 5.22 molar excess and 0.96 molar excess, respectively.
